According to ChEMBL document CHEMBL3045697, “Acaricidal activity of clove bud oil compounds against Dermatophagoides farinae and Dermatophagoides pteronyssinus (Acari: Pyroglyphidae)” (2003):
Calls of active or inactive are those of the source. The rule behind the calls is not given here.

Legend:
[1] = tested on: Dermatophagoides pteronyssinus; test: Acaricidal activity against Dermatophagoides pteronyssinus assessed as mortality at 6.4 to 8 ug/cm2 after 24 to 72 hr by fabric disk assay relative to untreated control; type: functional, organism-based
Outline: (§1)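 Test material in 20 µL ethanol is applied to a 5 cm black cotton fabric disk, and control disks get ethanol alone. After drying 30 s, each disk goes into a covered 5 cm Petri dish with 25 adult mites (7–10 days old), held at 25 ± 1 °C, 75% RH, in darkness. Mortality is scored at 24, 48 and 72 h under a 20× binocular microscope, dead meaning no appendage movement when prodded with a pin. Three replicates; mean ± SE reported.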

[2] = tested on: Dermatophagoides farinae; test: Acaricidal activity against Dermatophagoides farinae assessed as mortality at 6.4 ug/cm2 after 72 hr by fabric disk assay relative to untreated control; type: functional; outline: as §1
[3] = tested on: Dermatophagoides farinae; test: Acaricidal activity against Dermatophagoides farinae assessed as mortality at 6.4 ug/cm2 after 48 hr by fabric disk assay relative to untreated control; type: functional; outline: as §1
[4] = tested on: Dermatophagoides farinae; test: Acaricidal activity against Dermatophagoides farinae assessed as mortality at 8 ug/cm2 after 48 hr by fabric disk assay relative to untreated control; type: functional; outline: as §1
[5] = tested on: Dermatophagoides farinae; test: Acaricidal activity against Dermatophagoides farinae assessed as mortality at 6.4 ug/cm2 after 24 hr by fabric disk assay relative to untreated control; type: functional; outline: as §1
[6] = tested on: Dermatophagoides farinae; test: Acaricidal activity against Dermatophagoides farinae assessed as mortality at 8 ug/cm2 after 24 hr by fabric disk assay relative to untreated control; type: functional; outline: as §1
[7] = tested on: Dermatophagoides pteronyssinus; test: Acaricidal activity against Dermatophagoides pteronyssinus after 24 hr by fabric disk assay; type: functional
[8] = tested on: Dermatophagoides farinae; test: Acaricidal activity against Dermatophagoides farinae after 24 hr by fabric disk assay; type: functional
[9] = tested on: Dermatophagoides farinae; test: Acaricidal activity against Dermatophagoides farinae assessed as mortality at 8 ug/cm2 after 72 hr by fabric disk assay relative to untreated control; type: functional; outline: as §1
[10] = tested on: Dermatophagoides farinae; test: Acaricidal activity against Dermatophagoides farinae assessed as mortality at 9.6 ug/cm2 after 72 hr by fabric disk assay relative to untreated control; type: functional; outline: as §1
[11] = tested on: Dermatophagoides farinae; test: Acaricidal activity against Dermatophagoides farinae assessed as mortality at 12.7 ug/cm2 after 72 hr by fabric disk assay relative to untreated control; type: functional; outline: as §1
[12] = tested on: Dermatophagoides farinae; test: Acaricidal activity against Dermatophagoides farinae assessed as mortality at 9.6 ug/cm2 after 48 hr by fabric disk assay relative to untreated control; type: functional; outline: as §1
[13] = tested on: Dermatophagoides farinae; test: Acaricidal activity against Dermatophagoides farinae assessed as mortality at 9.6 ug/cm2 after 24 hr by fabric disk assay relative to untreated control; type: functional; outline: as §1
[14] = tested on: Dermatophagoides pteronyssinus; test: Acaricidal activity against Dermatophagoides pteronyssinus assessed as mortality at 9.6 to 12.7 ug/cm2 after 24 to 72 hr by fabric disk assay relative to untreated control; type: functional, organism-based
Outline: (§2)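 Contact bioassay: compound in 20 µL ethanol applied to 5 cm black cotton fabric disks, air-dried 30 s, then placed in Petri dishes with 25 adult mites (7-10 days old). Held at 25 ± 1 °C, 75% RH, in darkness. Controls received ethanol only. Triplicate; mean ± SE.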

[15] = tested on: Dermatophagoides farinae; test: Acaricidal activity against Dermatophagoides farinae assessed as mortality at 12.7 ug/cm2 after 24 hr by fabric disk assay relative to untreated control; type: functional; outline: as §1
[16] = tested on: Dermatophagoides farinae; test: Acaricidal activity against Dermatophagoides farinae assessed as mortality at 12.7 ug/cm2 after 48 hr by fabric disk assay relative to untreated control; type: functional; outline: as §1
[17] = tested on: Dermatophagoides pteronyssinus; test: Acaricidal activity against Dermatophagoides pteronyssinus assessed as mortality at 38.2 to 50.9 ug/cm2 after 24 to 72 hr by fabric disk assay relative to untreated control; type: functional, organism-based; outline: as §2
[18] = tested on: Dermatophagoides farinae; test: Acaricidal activity against Dermatophagoides farinae assessed as mortality at 50.9 ug/cm2 after 72 hr by fabric disk assay relative to untreated control; type: functional; outline: as §1
[19] = tested on: Dermatophagoides farinae; test: Acaricidal activity against Dermatophagoides farinae assessed as mortality at 38.2 ug/cm2 after 48 hr by fabric disk assay relative to untreated control; type: functional; outline: as §1
[20] = tested on: Dermatophagoides farinae; test: Acaricidal activity against Dermatophagoides farinae assessed as mortality at 50.9 ug/cm2 after 48 hr by fabric disk assay relative to untreated control; type: functional; outline: as §1
[21] = tested on: Dermatophagoides farinae; test: Acaricidal activity against Dermatophagoides farinae assessed as mortality at 38.2 ug/cm2 after 24 hr by fabric disk assay relative to untreated control; type: functional; outline: as §1
[22] = tested on: Dermatophagoides farinae; test: Acaricidal activity against Dermatophagoides farinae assessed as mortality at 50.9 ug/cm2 after 24 hr by fabric disk assay relative to untreated control; type: functional; outline: as §1
[23] = tested on: Dermatophagoides farinae; test: Acaricidal activity against Dermatophagoides farinae assessed as mortality at 38.2 ug/cm2 after 72 hr by fabric disk assay relative to untreated control; type: functional; outline: as §1
[24] = tested on: Dermatophagoides pteronyssinus; test: whole plant or invertebrate; type: functional; conditions: 24 h
[25] = tested on: Dermatophagoides pteronyssinus; test: whole plant or invertebrate; type: functional; conditions: 24 h; remark: listed apart in the source
[26] = tested on: Dermatophagoides farinae; test: whole plant or invertebrate; type: functional; conditions: 24 h
[27] = tested on: Dermatophagoides farinae; test: whole plant or invertebrate; type: functional; conditions: 24 h; remark: listed apart in the source
[28] = tested on: Dermatophagoides pteronyssinus; test: Acaricidal activity against Dermatophagoides pteronyssinus assessed as mortality at 15.9 to 19.1 ug/cm2 after 24 to 72 hr by fabric disk assay relative to untreated control; type: functional, organism-based; outline: as §2
[29] = tested on: Dermatophagoides farinae; test: Acaricidal activity against Dermatophagoides farinae assessed as mortality at 15.9 ug/cm2 after 72 hr by fabric disk assay relative to untreated control; type: functional; outline: as §1
[30] = tested on: Dermatophagoides farinae; test: Acaricidal activity against Dermatophagoides farinae assessed as mortality at 19.1 ug/cm2 after 72 hr by fabric disk assay relative to untreated control; type: functional; outline: as §1
[31] = tested on: Dermatophagoides farinae; test: Acaricidal activity against Dermatophagoides farinae assessed as mortality at 15.9 ug/cm2 after 48 hr by fabric disk assay relative to untreated control; type: functional; outline: as §1
[32] = tested on: Dermatophagoides farinae; test: Acaricidal activity against Dermatophagoides farinae assessed as mortality at 19.1 ug/cm2 after 48 hr by fabric disk assay relative to untreated control; type: functional; outline: as §1
[33] = tested on: Dermatophagoides farinae; test: Acaricidal activity against Dermatophagoides farinae assessed as mortality at 15.9 ug/cm2 after 24 hr by fabric disk assay relative to untreated control; type: functional; outline: as §1
[34] = tested on: Dermatophagoides farinae; test: Acaricidal activity against Dermatophagoides farinae assessed as mortality at 19.1 ug/cm2 after 24 hr by fabric disk assay relative to untreated control; type: functional; outline: as §1

CC=Cc1ccc(O)c(OC)c1 (mixture of isomers) [CIS/TRANS-ISOEUGENOL]
Activity [1]: Active | mortality at 6.4 µg/cm2 [2]: 66% | mortality at 6.4 µg/cm2 [3]: 66% | mortality at 8 µg/cm2 [4]: 92% | mortality at 6.4 µg/cm2 [5]: 66% | mortality at 8 µg/cm2 [6]: 92% | LD50 [7]: 1.55 microg/cm2 | LD50 [8]: 5.17 microg/cm2 | mortality at 8 µg/cm2 [9]: 92%

O=C(OCc1ccccc1)c1ccccc1 [BENZYL BENZOATE]
mortality at 9.6 µg/cm2 [10]: 47% | mortality at 12.7 µg/cm2 [11]: 96% | mortality at 9.6 µg/cm2 [12]: 47% | mortality at 9.6 µg/cm2 [13]: 47% | Activity [14]: Active | mortality at 12.7 µg/cm2 [15]: 85% | LD50 [7]: 6.59 microg/cm2 | LD50 [8]: 9.22 microg/cm2 | mortality at 12.7 µg/cm2 [16]: 96%

CCN(CC)C(=O)c1cccc(C)c1 [DIETHYLTOLUAMIDE]
Activity [17]: Active | mortality at 50.9 µg/cm2 [18]: 85% | mortality at 38.2 µg/cm2 [19]: 41% | mortality at 50.9 µg/cm2 [20]: 83% | mortality at 38.2 µg/cm2 [21]: 41% | mortality at 50.9 µg/cm2 [22]: 79% | LD50 [7]: 17.98 microg/cm2 | LD50 [8]: 37.59 microg/cm2 | mortality at 38.2 µg/cm2 [23]: 41%

C=CCc1ccc(O)c(OC)c1 [EUGENOL]
mortality at 25.5 µg/cm2 [24]: 21% | Activity [1]: Active | mortality at 6.4 µg/cm2 [2]: 50% | mortality at 6.4 µg/cm2 [3]: 50% | mortality at 8 µg/cm2 [4]: 85% | mortality at 25.5 µg/cm2 [25]: 100% | mortality at 25.5 µg/cm2 [26]: 11% | mortality at 25.5 µg/cm2 [27]: 100% | mortality at 6.4 µg/cm2 [5]: 50% | mortality at 8 µg/cm2 [6]: 85% | LD50 [7]: 3.71 microg/cm2 | LD50 [8]: 5.47 microg/cm2 | mortality at 8 µg/cm2 [9]: 85%

C=CCc1ccc(OC(C)=O)c(OC)c1 [EUGENYL ACETATE]
mortality at 25.5 µg/cm2 [24]: 17% | Activity [28]: Active | mortality at 15.9 µg/cm2 [29]: 65% | mortality at 19.1 µg/cm2 [30]: 88% | mortality at 15.9 µg/cm2 [31]: 65% | mortality at 19.1 µg/cm2 [32]: 88% | mortality at 25.5 µg/cm2 [25]: 100% | mortality at 25.5 µg/cm2 [26]: 12% | mortality at 25.5 µg/cm2 [27]: 100% | mortality at 15.9 µg/cm2 [33]: 65% | mortality at 19.1 µg/cm2 [34]: 88% | LD50 [7]: 5.41 microg/cm2 | LD50 [8]: 14.16 microg/cm2

C/C=C\c1ccc(O)c(OC)c1 [ISOEUGENOL]
mortality at 25.5 µg/cm2 [24]: 32% | mortality at 25.5 µg/cm2 [25]: 100% | mortality at 25.5 µg/cm2 [26]: 21% | mortality at 25.5 µg/cm2 [27]: 100%
